The source made the active and inactive calls. The rule behind the calls is not given here.
Experiments:
[1] = Cytotoxicity against human Mino cells assessed as reduction in cell viability after 72 hrs by MTT assay; format: functional, cell-based
In short: (§1)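 Cells seeded in triplicate at 3 × 10³ cells/well: 293_CHI3L1, U373 and C6 in DMEM; UPN1 in alpha-MEM; Granta, JeKo and Mino in RPMI. Compounds added by serial dilution at final 0.01, 0.1, 1, 10 and 100 µM for 72 h. MTT read-out gives viable cells as % of DMSO vehicle control. IC50 is the concentration giving 50% cell death versus control.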

Granta [2] = test: Cytotoxicity against human Granta cells assessed as reduction in cell viability after 72 hrs by MTT assay; format: functional, cell-based; in short: as §1
[3] = Cytotoxicity against human UPN1 cells assessed as reduction in cell viability after 72 hrs by MTT assay; format: functional, cell-based; conditions: UPN1, 72 h; in short: as §1
[4] = Cytotoxicity against human Jeko cells assessed as reduction in cell viability after 72 hrs by MTT assay; format: functional, cell-based; conditions: JeKo-1, 72 h; in short: as §1
HEK293 [5] = test: Cytotoxicity against HEK293 cells overexpressing CHI3L1 gene assessed as reduction in cell viability after 72 hrs by MTT assay; format: functional, cell-based; conditions: Homo sapiens, HEK293, 72 h; in short: as §1
C6 [6] = test: Cytotoxicity against rat C6 cells assessed as reduction in cell viability after 72 hrs by MTT assay; format: functional, cell-based; conditions: C6, 72 h; in short: as §1
[7] = Cytotoxicity against human U373 cells assessed as reduction in cell viability after 72 hrs by MTT assay; format: functional, cell-based, U-373MG ATCC; conditions: U373 MG; in short: as §1
[8] = target: T1, Mitogen-activated protein kinase; ERK1/ERK2 (Homo sapiens) (UniProt P27361+P28482); test: Inhibition of ERK1/2 phosphorylation in human U373 cells overexpressing CHI3L1 gene after 24 hrs by Western blot analysis; format: cell-based; conditions: U-373MG ATCC
T1 sequence (P27361 whole entry, looked up): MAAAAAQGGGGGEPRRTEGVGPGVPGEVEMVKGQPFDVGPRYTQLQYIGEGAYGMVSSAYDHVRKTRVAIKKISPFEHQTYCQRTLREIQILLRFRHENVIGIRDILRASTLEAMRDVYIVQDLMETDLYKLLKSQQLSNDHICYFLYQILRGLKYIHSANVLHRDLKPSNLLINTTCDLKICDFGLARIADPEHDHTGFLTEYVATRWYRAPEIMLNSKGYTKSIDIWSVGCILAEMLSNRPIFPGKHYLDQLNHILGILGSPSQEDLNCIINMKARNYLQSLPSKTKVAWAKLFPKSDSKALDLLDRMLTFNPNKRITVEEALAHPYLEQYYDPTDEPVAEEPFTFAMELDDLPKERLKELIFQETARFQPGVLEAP
T1 sequence (P28482 whole entry, looked up): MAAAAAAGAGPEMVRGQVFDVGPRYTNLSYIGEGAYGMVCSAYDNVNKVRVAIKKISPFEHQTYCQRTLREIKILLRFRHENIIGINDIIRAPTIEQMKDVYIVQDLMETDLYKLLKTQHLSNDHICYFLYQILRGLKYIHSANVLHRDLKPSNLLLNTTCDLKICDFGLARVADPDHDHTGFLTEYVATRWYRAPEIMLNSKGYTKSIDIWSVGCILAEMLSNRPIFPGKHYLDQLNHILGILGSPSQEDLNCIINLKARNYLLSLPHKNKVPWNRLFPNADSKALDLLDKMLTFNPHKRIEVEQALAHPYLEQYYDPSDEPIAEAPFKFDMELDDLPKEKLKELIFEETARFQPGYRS
In short: (§2)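 293_CHI3L1 or U373 cells seeded in triplicate at 10⁵ cells/well in DMEM/10% FBS and grown to near-confluence. Serum-starved 24 h; U373 then stimulated with 10% FBS. Treated with compound 24 h. Lysates run on 10% SDS–PAGE and blotted for phospho-ERK1/2 or phospho-AKT1 (4 °C overnight), ECL detection. Membranes stripped and reprobed for β-actin.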

[9] = target: RAC-alpha serine/threonine-protein kinase (Homo sapiens) (UniProt P31749); test: Inhibition of AKT1 phosphorylation in human U373 cells overexpressing CHI3L1 gene after 24 hrs by Western blot analysis; format: cell-based; conditions: U-373MG ATCC; in short: as §2
Sequence of RAC-alpha serine/threonine-protein kinase (Homo sapiens) (P31749 whole entry): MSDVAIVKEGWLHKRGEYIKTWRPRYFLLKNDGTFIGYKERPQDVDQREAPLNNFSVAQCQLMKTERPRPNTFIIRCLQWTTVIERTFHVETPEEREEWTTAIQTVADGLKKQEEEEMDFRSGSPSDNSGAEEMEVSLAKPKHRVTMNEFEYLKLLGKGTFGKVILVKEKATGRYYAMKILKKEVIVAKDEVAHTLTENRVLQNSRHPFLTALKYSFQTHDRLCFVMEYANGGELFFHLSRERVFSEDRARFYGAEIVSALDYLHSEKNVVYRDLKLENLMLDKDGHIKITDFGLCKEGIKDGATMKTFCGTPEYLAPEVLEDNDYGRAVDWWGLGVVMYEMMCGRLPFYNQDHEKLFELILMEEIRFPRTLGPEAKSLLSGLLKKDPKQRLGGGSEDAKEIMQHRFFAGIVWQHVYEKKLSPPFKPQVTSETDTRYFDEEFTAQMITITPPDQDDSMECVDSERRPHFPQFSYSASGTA

[10] = target: RAC-alpha serine/threonine-protein kinase (Homo sapiens) (UniProt P31749); test: Inhibition of AKT1 phosphorylation in human HEK293 cells overexpressing CHI3L1 gene after 24 hrs by Western blot analysis; format: cell-based; in short: as §2
[11] = target: T1, Mitogen-activated protein kinase; ERK1/ERK2 (Homo sapiens); test: Inhibition of ERK1/2 phosphorylation in human HEK293 cells overexpressing CHI3L1 gene after 24 hrs by Western blot analysis; format: cell-based; in short: as §2
C6 [12] = test: Cytotoxicity against rat C6 cells assessed as reduction in cell viability at 1 uM after 72 hrs by MTT assay in presence of temozolomide; format: functional
In short: (§3)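 U373 or C6 glioma cells seeded in triplicate at 3 × 10³ cells/well in DMEM. Exposed 72 h to temozolomide at final 10, 100, 250, 500 and 1000, alone or combined with 1 µM bradykinin antagonist. MTT read-out gives viability as % of vehicle control. Mean of two experiments run in triplicate.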

U-373MG ATCC = test: (§4) Cytotoxicity against human U373 cells assessed as reduction in cell viability at 1 uM after 72 hrs by MTT assay in presence of temozolomide; format: functional; in short: as §3
[13] = target: T1, Mitogen-activated protein kinase; ERK1/ERK2 (Homo sapiens); test: Inhibition of ERK1/2 phosphorylation in human HEK293 cells overexpressing CHI3L1 gene at 10 uM after 24 hrs by Western blot analysis; format: cell-based; in short: as §2
[14] = Antitumor activity against human Small cell lung cancer cells xenografted in mouse assessed as tumor growth inhibition; format: functional, Cancer cell lines
[15] = target: RAC-alpha serine/threonine-protein kinase (Homo sapiens) (UniProt P31749); test: Inhibition of AKT1 phosphorylation in human U373 cells at 10 uM after 24 hrs by Western blot analysis; format: cell-based; conditions: U-373MG ATCC; in short: as §2
[16] = target: RAC-alpha serine/threonine-protein kinase (Homo sapiens) (UniProt P31749); test: Inhibition of AKT1 phosphorylation in human HEK293 cells overexpressing CHI3L1 gene at 10 uM after 24 hrs by Western blot analysis; format: cell-based; in short: as §2
[17] = target: T1, Mitogen-activated protein kinase; ERK1/ERK2 (Homo sapiens); test: Inhibition of ERK1/2 phosphorylation in human U373 cells at 50 uM after 24 hrs by Western blot analysis; format: cell-based; conditions: U-373MG ATCC; in short: as §2
[18] = target: RAC-alpha serine/threonine-protein kinase (Homo sapiens) (UniProt P31749); test: Inhibition of AKT1 phosphorylation in human HEK293 cells overexpressing CHI3L1 gene at 50 uM after 24 hrs by Western blot analysis; format: cell-based; in short: as §2
[19] = target: T1, Mitogen-activated protein kinase; ERK1/ERK2 (Homo sapiens); test: Inhibition of ERK1/2 phosphorylation in human HEK293 cells overexpressing CHI3L1 gene at 50 uM after 24 hrs by Western blot analysis; format: cell-based; in short: as §2
[20] = Cytotoxicity against human Small cell lung cancer cells assessed as reduction in cell viability after 72 hrs by MTT assay; format: functional, cell-based; conditions: Cancer cell lines
HEK293 [21] = test: Cytotoxicity against HEK293 cells overexpressing CHI3L1 gene assessed as reduction in cell viability at 50 uM after 72 hrs by MTT assay; format: functional, cell-based; conditions: Homo sapiens
[22] = as §4; format: functional, U-373MG ATCC; in short: as §3
Mino = test: Cytotoxicity against human Mino cells assessed as reduction in cell viability at 100 uM after 72 hrs by MTT assay; format: functional, cell-based; in short: as §1
Granta [23] = test: Cytotoxicity against human Granta cells assessed as reduction in cell viability at 100 uM after 72 hrs by MTT assay; format: functional, cell-based; in short: as §1
[24] = Cytotoxicity against human UPN1 cells assessed as viable cells at 100 uM after 72 hrs by MTT assay; format: functional; conditions: UPN1, 72 h, read-out: Activity; in short: as §1
[25] = Cytotoxicity against human Jeko cells assessed as viable cells at 100 uM after 72 hrs by MTT assay; format: functional; conditions: JeKo-1, 72 h, read-out: Activity; in short: as §1

For `CN(C)c1ccc(C2CC(c3ccc(Cl)cc3)=NN2C2=NC(=O)/C(=C3/C(=O)Nc4ccc(Br)cc43)S2)cc1` (configuration not stated), the IC50 [1] was 0.16 µM.

For `COc1ccc(-c2nnc(NC(=O)CN3C(=O)S/C(=C\c4ccc(N(C)C)cc4)C3=O)o2)cc1`, the IC50 (Granta [2]) was > 100 µM, the IC50 [3] was > 100 µM and the IC50 [4] was > 100 µM.

In the case of `O=C1N=C(N2N=C(c3ccc(Br)cc3)CC2c2ccc(Cl)cc2)S/C1=C1\C(=O)Nc2ccc(Br)cc21` (configuration not stated), the IC50 [1] is reported as 0.27 µM.

Molecule `O=C1N=C(N2N=C(c3ccc(Br)cc3)CC2c2ccc(Cl)cc2)S/C1=C1\C(=O)Nc2ccc(Cl)cc21` (configuration not stated) has an IC50 [1] of 7.4 µM.

For `N=C(N)NCCC[C@H](NC(=O)C1CC2CCCCC2N1C(=O)[C@H](NC(=O)[C@H](CO)NC(=O)[C@@H](NC(=O)CNC(=O)[C@@H]1C[C@@H](O)CN1C(=O)[C@@H]1CCCN1C(=O)[C@H](CCCNC(=N)N)NC(=O)[C@@H](CCCNC(=N)N)NC(=O)/C=C/c1c(F)c(F)c(F)c(F)c1F)C1Cc2ccccc2C1)C1Cc2ccccc2C1)C(=O)O` (some centres not stated), the IC50 (HEK293 [5]) was 67.9 µM, the IC50 (C6 [6]) was 37 µM and the IC50 [7] was > 100 µM. For the same molecule, the IC50 (Granta [2]) was > 100 µM, the inhibition [8] was “inactive” and the IC50 [3] was > 100 µM. The IC50 [4] was 50.5 µM, the inhibition [9] was “inactive” and the inhibition [10] was “inactive”. For the same molecule, the inhibition [11] was “inactive”.

For `CC1(C)CC(NC(=O)[C@H](Cc2ccc(OCc3c(Cl)cccc3Cl)cc2)NC(=O)OCC2c3ccccc3-c3ccccc32)CC(C)(C)N1`, the IC50 (HEK293 [5]) was 25.8 µM, the IC50 (C6 [6]) was 15 µM and the IC50 [7] was 20 µM. The Activity (C6 [12]) was “inactive”, the IC50 (Granta [2]) was 41.2 µM and the IC50 [3] was > 100 µM. For the same molecule, the IC50 [4] was 52.3 µM and the Activity (U-373MG ATCC) was “inactive”.

With `O=C1N=C(N2N=C(c3ccc(Cl)cc3)CC2c2ccc(Cl)cc2)S/C1=C1\C(=O)Nc2ccc(Br)cc21` (configuration not stated) the IC50 [1] was 0.73 µM.

For `O=C1N=C(N2N=C(c3ccccc3)CC2c2ccc(Cl)cc2)S/C1=C1\C(=O)Nc2ccccc21` (configuration not stated), the IC50 (Granta [2]) was > 100 µM, the IC50 [3] was > 100 µM and the IC50 [4] was > 100 µM.

`O=C1N=C(N2N=C(c3ccc(Br)cc3)CC2c2ccc(Cl)cc2)S/C1=C1\C(=O)Nc2ccccc21` (configuration not stated) gave an IC50 [1] of 10 µM.

Work on `O=C1N=C(N2N=C(c3ccc(Cl)cc3)CC2c2ccc(Cl)cc2)S/C1=C1\C(=O)Nc2ccc(Cl)cc21` (configuration not stated) yielded an IC50 (C6 [6]) of 1.22 µM and an IC50 [1] of 80.7 µM.

`CC1(C)CC(NC(=O)[C@H](Cc2ccc(OCc3c(Cl)cccc3Cl)cc2)NC(=O)/C=C/c2c(F)c(F)c(F)c(F)c2F)CC(C)(C)N1` showed an IC50 (HEK293 [5]) of 3.8 µM, an IC50 (C6 [6]) of 4 µM and an IC50 [7] of 3.3 µM. The Activity (C6 [12]) was 80%, the inhibition [13] was “Active” and the TGI [14] was 91%. For the same molecule, the IC50 (Granta [2]) was 63.3 µM, the inhibition [15] was “Active” and the inhibition [8] was “Dose-dependent effect”. For the same molecule, the IC50 [3] was > 100 µM, the inhibition [16] was “Active” and the inhibition [17] was “inactive”. For the same molecule, the inhibition [18] was “Active”, the inhibition [19] was “Active” and the IC50 [20] was 1.8 µM. For the same molecule, the IC50 [4] was 49.3 µM, the inhibition (HEK293 [21]) was “Active” and the Activity [22] was 80%. The inhibition [9] was “Dose-dependent effect”, the inhibition [10] was “Dose-dependent effect” and the inhibition [11] was “Dose-dependent effect”.

With `O=C1N=C(Nc2ccc(O)cc2)S/C1=C\c1ccc(Cl)cc1` the IC50 (Granta [2]) was > 100 µM, the IC50 [3] was > 100 µM and the IC50 [1] was 61.2 µM. The IC50 [4] was > 100 µM.

In the case of `O=C1N=C(N2N=C(c3ccc(Cl)cc3)CC2c2ccc(Cl)cc2)S/C1=C1\C(=O)Nc2ccccc21` (configuration not stated), the Activity (Mino) is reported as “inactive”, the Activity (Granta [23]) is reported as “inactive” and the viability at 100 µM [24] is reported as 60%. It also gave a viability at 100 µM [25] of 60% and an IC50 [1] of 68.2 µM.

`COc1ccc(NC(=O)COc2ccc(Cl)cc2/C=C2\SC(=S)N(Nc3nc4ccccc4s3)C2=O)cc1` gave an IC50 [1] of 55.3 µM.
